Data: PubChem BioAssay
Calls of active or inactive are those of the source.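 The calls were made as follows, unless noted: active = fluorescence slope after compound addition differing from the mean of all tested samples at 99.7% confidence, mostly higher but some lower; inactive = the rest.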

Assays:
[1] = inhibitors of TNFa-induced NFkB p65 translocation, primary screen, imaging, HUVEC, MLSMR starter and 10KST1 sets (AID 438;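 active = inhibition above 20% together with a positive visual image hit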;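 also: compound added about 3h40 before a 20 min TNFalpha stimulation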;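 as to inhibition: signal is the nuclear over cytoplasmic p65 intensity ratio per well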); settings: HUVEC TNFa-induced p65 nuclear translocation; cell count: measured here: nuclei count (cytotoxicity indicator), at 2.08 µM; inhibition: at 2 µM, stronger effect = higher value, 0% TNFa-plus-vehicle, 100% no-TNFa wells
[2] = reduction of polyQ htt aggregates in cells – imaging, exon1htt(103Q)mCFP cells, high-content imaging, primary screen (AID 483;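 active = visual image review flags a hit and inhibition of aggregation exceeds 20%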;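 also: compound exposure lasted 3 days before fixation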;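 as to nuclei count: percent of the per-plate median nuclei count of sample wells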); settings: exon1htt(103Q)mCFP cell line, aggregate imaging, at 2 µM; inhibition of aggregation: stronger effect = higher value; nuclei count: measured here: cell count, toxicity
[3] = endothelial E-selectin expression blockers – imaging, HUVEC, immunofluorescence, MLSMR starter and 10KST1 sets, primary screen (AID 487;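 active = visually confirmed hit in the image check and inhibition above 20%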;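 as to inhibition: signal is fraction of cell area covered by stained E-selectin grains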;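 as to nuclei count: 100% = median nuclei count of all wells on the same plate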); settings: HUVEC TNFalpha-induced E-selectin immunofluorescence imaging, at 2 µM; inhibition: stronger effect = higher value; nuclei count: measured here: cell number, toxicity
[4] = target: Voltage-gated potassium channel subunit beta-2 (Rattus norvegicus) (UniProt P62483); assay: inhibitors of rat Kvbeta2 reductase activity – biochemical, NADPH fluorescence, primary screen (AID 622;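 active = fluorescence slope higher than the sample average by over 3 SD, cut at about -0.22 in these data, passing the limit was not always enough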;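 also: slope of raw intensity against log time taken from 70 to 1610 s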); settings: recombinant KvBeta, 4-cyanobenzaldehyde reduction, at 10 µM, stronger effect = higher value
[5] = target: Voltage-gated potassium channel subunit beta-2 (Rattus norvegicus) (UniProt P62483); assay: enhancers of rat Kvbeta2 NADPH turnover – biochemical, NADPH fluorescence, primary screen (AID 623;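 active = NADPH fluorescence slope more negative than the mean of all samples by about 3 SD, 99.7% confidence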;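 also: fluorescence intensity change per second fitted from 20 to 320 s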); settings: Recombinant KvBeta, NADPH fluorescence decrease slope, 10 min; at 10 µM; stronger effect = lower value
[6] = target: Muscarinic acetylcholine receptor M4 (Homo sapiens) (UniProt P08173); assay: M4-linked GIRK flux change, two-sided – cell-based, HEK293 M4/GIRK, thallium flux, BTC-AM, M4 allosteric agonist project, primary screen (AID 625); settings: at 10 µM, actives lie on both sides;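 also: thallium influx through GIRK channels coupled to M4 in HEK293 cells with BTC-AM dye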
In short: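 System: HEK293 cells with M4 receptor and GIRK channels | Incubation: Cells overnight at 37 °C, BTC-AM loading 1 h, reads 2 min total | Technique: Kinetic BTC-AM fluorescence sampled at 1 Hz, 10 s pre-addition baseline | Measure: Post-addition slope, 15–24 s, of baseline-normalized fluorescence | Control set: Carbachol positive, DMSO negative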

[7] = blockers of RIG-like receptor reporter activation – cell-based, Sendai virus stimulus, luciferase, 10K MLSCN set, TLR/RLR signaling modifier project, primary screen (AID 602276;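 active = inhibition at or above 50% at 10 µM; inactive = inhibition below 50%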;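 also: firefly luciferase from ISG56 promoter only with Renilla not read in this screen; 0% = Sendai virus plus DMSO and 100% = medium plus DMSO without virus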); settings: HEK293 RL24 IRF3 luciferase reporter, at 10 µM, stronger effect = higher value
[8] = TLR3 IRF3 reporter activation blockers – cell-based, poly I:C stimulus, luciferase, 10K MLSCN set, primary screen (AID 602277;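 active = inhibition of the reporter signal at or above 50%; inactive = inhibition below 50%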); settings: HEK293-TLR3 RL24 IRF3 luciferase reporter, at 10 µM, stronger effect = higher value

Sequence of Muscarinic acetylcholine receptor M4 (Homo sapiens) (P08173 whole entry, looked up): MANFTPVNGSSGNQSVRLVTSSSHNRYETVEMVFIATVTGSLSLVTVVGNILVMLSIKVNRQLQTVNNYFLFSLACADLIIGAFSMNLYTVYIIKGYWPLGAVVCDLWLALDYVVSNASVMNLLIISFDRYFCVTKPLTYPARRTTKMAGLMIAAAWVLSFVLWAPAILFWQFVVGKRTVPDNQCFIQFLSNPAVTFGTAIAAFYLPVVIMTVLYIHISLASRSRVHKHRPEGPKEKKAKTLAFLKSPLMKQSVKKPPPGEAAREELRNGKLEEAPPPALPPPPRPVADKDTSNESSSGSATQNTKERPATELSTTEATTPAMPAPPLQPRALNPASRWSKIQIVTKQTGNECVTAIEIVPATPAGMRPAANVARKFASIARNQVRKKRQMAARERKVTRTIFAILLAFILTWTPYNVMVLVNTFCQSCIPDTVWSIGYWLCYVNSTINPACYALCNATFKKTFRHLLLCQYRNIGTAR
Sequence of Voltage-gated potassium channel subunit beta-2 (Rattus norvegicus) (P62483 whole entry, looked up): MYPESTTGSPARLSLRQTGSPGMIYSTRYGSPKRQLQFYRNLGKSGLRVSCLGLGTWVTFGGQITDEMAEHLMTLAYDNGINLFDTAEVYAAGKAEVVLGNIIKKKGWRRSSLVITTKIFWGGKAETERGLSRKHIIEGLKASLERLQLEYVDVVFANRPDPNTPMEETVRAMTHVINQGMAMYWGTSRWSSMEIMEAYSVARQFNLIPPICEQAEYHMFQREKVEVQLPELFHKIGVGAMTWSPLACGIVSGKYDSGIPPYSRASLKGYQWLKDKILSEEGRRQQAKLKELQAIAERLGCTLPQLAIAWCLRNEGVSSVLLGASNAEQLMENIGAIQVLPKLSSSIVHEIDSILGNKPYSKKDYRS

SMILES | cell count [1] | inhibition [1] | inhibition of aggregation [2] | nuclei count [2] [%] | inhibition [3] | nuclei count [3] [%] | fluorescence slope [4] | NADPH fluorescence slope [5] | fluorescence slope [6] | inhibition [7] | inhibition [8]
CCOC(=O)c1[nH]c2ccc(C)cc2c1N=C(C)N(C)C | 579 | 5.2% (inactive) | -6.9% (inactive) | 100 | -27.2% (inactive) | 108 | -0.563 (inactive) | -6e-05 (inactive) | 0.00488 (inactive) | 20.7% (inactive) | 21.2% (inactive)
O=C(CN1C(=O)CC(c2ccco2)Sc2ccccc21)Nc1ccc2c(c1)OCCO2 (centres undefined) | 809 | -2.8% (inactive) | -218% (inactive) | 99.6 | -69.7% (inactive) | 105 | -0.459 (inactive) | -1.9e-05 (inactive) | 0.0054 (inactive) | 14.9% (inactive) | 9.54% (inactive)
O=C(Nc1ccccc1C(=O)N1CCOCC1)c1ccncc1 | 389 | 0.7% (inactive) | 5.4% (inactive) | 107 | -97.8% (inactive) | 105 | -0.579 (inactive) | -3.8e-05 (inactive) | 0.00647 (inactive) | 5.72% (inactive) | 17.1% (inactive)
NC(=O)CSc1nnc(-c2ccc(O)cc2)n1Cc1ccco1 | 371 | -0.2% (inactive) | 18.6% (inactive) | 98.1 | -112% (inactive) | 93.2 | -0.531 (inactive) | -4.4e-05 (inactive) | 0.00558 (inactive) | 11.3% (inactive) | 19.8% (inactive)
CC(=O)Nc1cccc(NC(=O)CSc2nnnn2C)c1 | 754 | -2.1% (inactive) | -16.5% (inactive) | 104 | -135% (inactive) | 131 | -0.481 (inactive) | -5.6e-05 (inactive) | 0.00501 (inactive) | 21.2% (inactive) | 13.5% (inactive)
COc1ccc(N2CCN(C(c3cccs3)C(C)NC(=O)c3ccco3)CC2)cc1 (centres undefined) | 467 | 5.5% (inactive) | -7.1% (inactive) | 83.9 | 11.8% (inactive) | 101 | -0.368 (inactive) | -7.2e-05 (inactive) | 0.00502 (inactive) | 8.09% (inactive) | 22.4% (inactive)
O=S(=O)(NC1=NCCC1)c1cccs1 | 524 | -7% (inactive) | 11% (inactive) | 102 | 27.1% (inactive) | 103 | -0.353 (inactive) | -4.6e-05 (inactive) | 0.00585 (inactive) | 8.22% (inactive) | 5.63% (inactive)
Nc1nc(-c2ccccc2)cc(C(F)(F)F)n1 | 457 | -7.5% (inactive) | 1.3% (inactive) | 98.1 | -11.2% (inactive) | 107 | -0.571 (inactive) | 1.4e-06 (inactive) | 0.00753 (inactive) | 11% (inactive) | 6.96% (inactive)
COc1cc(OC)cc(-c2nc3cc(C)ccc3o2)c1 | 424 | 1.7% (inactive) | -2% (inactive) | 90.1 | -55.4% (inactive) | 99.4 | -0.55 (inactive) | -4.6e-05 (inactive) | 0.00552 (inactive) | -23.5% (inactive) | -45.9% (inactive)
O=C1CCC(=O)N1OCCCOc1ccc(Br)cc1Cl | 490 | 1% (inactive) | 9% (inactive) | 74.1 | -76% (inactive) | 106 | -0.456 (inactive) | 2e-05 (inactive) | 0.00805 (inactive) | 16.1% (inactive) | 18% (inactive)
CC(=O)Oc1ccc(CCC(C)OC(C)=O)cc1 (centres undefined) | 634 | -2.9% (inactive) | -2.2% (inactive) | 100 | -0.1% (inactive) | 84 | -0.518 (inactive) | -5.9e-05 (inactive) | 0.00491 (inactive) | 14.9% (inactive) | 12.9% (inactive)
CCCSc1nc2c(c(=O)[nH]c(=O)n2C)n1CCc1ccccc1 | 413 | 11.9% (inactive) | 0.6% (inactive) | 107 | -76.3% (inactive) | 110 | -0.507 (inactive) | -3.4e-05 (inactive) | 0.00465 (inactive) | 17.9% (inactive) | 4.39% (inactive)
Cc1cccc2cc(CN(Cc3nnnn3Cc3ccccc3)C3CCCC3)c(=O)[nH]c12 | 561 | -9% (inactive) | -39.5% (inactive) | 76.4 | -35.7% (inactive) | 111 | -0.483 (inactive) | -0.00011 (inactive) | 0.00509 (inactive) | 14.3% (inactive) | 15% (inactive)
CCS(=O)(=O)c1ccc(S(=O)(=O)CC)s1 | 412 | -5.5% (inactive) | 25.8% (inactive) | 61.1 | 10.5% (inactive) | 82.3 | -0.584 (inactive) | -4.4e-05 (inactive) | 0.00846 (inactive) | 6.99% (inactive) | 17.4% (inactive)
